From ChEMBL document CHEMBL1153353, “Probing of the cis-5-phenyl proline scaffold as a platform for the synthesis of mechanism-based inhibitors of the Staphylococcus aureus sortase SrtA isoform” (Bioorg Med Chem, 2009)
Calls of active or inactive are those of the source. The calls are words filed in the database; no cut-off is given here.

The molecules below were run against T1, Sortase A (Staphylococcus aureus) (UniProt Q9S446) (assay: Inhibition of 6-His tagged Staphylococcus aureus recombinant sortase delta N24 expressed in Escherichia coli BL21 (DE3) at 5 mM).
T1 sequence (whole entry): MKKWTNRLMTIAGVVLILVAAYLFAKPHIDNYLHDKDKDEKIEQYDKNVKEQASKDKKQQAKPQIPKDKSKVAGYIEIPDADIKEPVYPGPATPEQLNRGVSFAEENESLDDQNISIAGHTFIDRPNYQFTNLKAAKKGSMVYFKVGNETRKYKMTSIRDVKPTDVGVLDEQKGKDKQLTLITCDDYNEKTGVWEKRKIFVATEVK
Procedure, shortened: (§1)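 His6-SrtAΔN24 (1 μM) was pre-incubated with inhibitor for 30 min at 37°C in 300 mM Tris pH 7.5, 150 mM NaCl, 5 mM CaCl2, 0.1% CHAPS and 2% DMSO. The reaction was started with 2 mM Abz-LPETG-Dap(DNP)-NH2 plus 2 mM NH2-Gly5-OH, run 30 min at 37°C, and quenched with 1.2 M HCl. Substrate and product were separated by reverse-phase HPLC and read at 355 nm. Percent substrate conversion came from peak areas.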

Row | Activity | inhibition [%] | Structure (SMILES)
1 | inactive | – | COC(=O)[C@@H]1C[C@@H](C#N)[C@H](c2cccc(Cl)c2)N1 (racemic)
2 | inactive | – | COC(=O)[C@@H]1C[C@@H](C#N)[C@H](c2cccc(F)c2)N1 (racemic)
3 | inactive | – | COC(=O)[C@@H]1C[C@@H](C#N)[C@H](c2cccc(F)c2F)N1 (racemic)
4 | – | 20 | COC(=O)[C@@H]1C[C@@H](C#N)[C@H](c2ccccc2)N1 (racemic)
5 | – | 20 | COC(=O)[C@@H]1C[C@@H](C#N)[C@H](c2ccccc2F)N1 (racemic)
6 | – | 20 | COC(=O)[C@@H]1C[C@H](C#N)[C@H](c2cccc(Cl)c2)N1 (racemic)
7 | inactive | – | COC(=O)[C@@H]1C[C@H](C#N)[C@H](c2cccc(F)c2)N1 (racemic)
8 | inactive | – | COC(=O)[C@@H]1C[C@H](C#N)[C@H](c2cccc(F)c2F)N1 (racemic)
9 | inactive | – | COC(=O)[C@@H]1C[C@H](C#N)[C@H](c2cccc(F)c2F)N1C (racemic)
10 | inactive | – | COC(=O)[C@@H]1C[C@H](C#N)[C@H](c2ccccc2)N1 (racemic)
11 | inactive | – | COC(=O)[C@@H]1C[C@H](C#N)[C@H](c2ccccc2)N1C (racemic)
12 | – | 20 | COC(=O)[C@@H]1C[C@H](C#N)[C@H](c2ccccc2F)N1 (racemic)
13 | – | 20 | COC(=O)[C@@H]1C[C@H](C#N)[C@H](c2ccccc2F)N1C (racemic)
14 | inactive | – | COC(=O)[C@]1(C)C[C@@H](C#N)[C@H](c2ccc(Cl)cc2)N1 (racemic)
15 | inactive | – | COC(=O)[C@]1(C)C[C@@H](C#N)[C@H](c2ccccc2C)N1 (racemic)
16 | inactive | – | COC(=O)[C@]1(C)C[C@@H](C#N)[C@H](c2ccccc2Cl)N1 (racemic)
17 | inactive | – | COC(=O)[C@]1(C)C[C@H](C#N)[C@H](c2ccc(Cl)cc2)N1 (racemic)
18 | inactive | – | COC(=O)[C@]1(C)C[C@H](C#N)[C@H](c2ccccc2C)N1 (racemic)
19 | inactive | – | COC(=O)[C@]1(C)C[C@H](C#N)[C@H](c2ccccc2C)N1C (racemic)
20 | inactive | – | COC(=O)[C@]1(C)C[C@H](C#N)[C@H](c2ccccc2Cl)N1 (racemic)
21 | – | 20 | COC(=O)[C@]1(C)C[C@H](C#N)[C@H](c2ccccc2Cl)N1C (racemic)
22 | inactive | – | Cc1cn(C[C@@H]2C[C@H](C#N)[C@H](c3ccccc3)N2C)c(=O)[nH]c1=O (racemic)

Row | Structure (SMILES) | Activity | inhibition [%]
23 | C=CS(=O)(=O)[C@H]1C[C@@H](C(=O)OC)N[C@H]1c1ccccc1 (racemic) | Active | –
24 | C=CS(=O)(=O)[C@H]1C[C@@H](C(=O)OC)N[C@H]1c1cccc(F)c1 (racemic) | Active | –
25 | C=CS(=O)(=O)[C@H]1C[C@@H](C(=O)OC)N[C@H]1c1ccccc1F (racemic) | Active | –

What follows are molecules tested against T1, Sortase A (Staphylococcus aureus) (assay: Inhibition of 6-His tagged Staphylococcus aureus recombinant sortase delta N24 expressed in Escherichia coli BL21 (DE3) at 1 mM).
Procedure, shortened: as §1

Row | inhibition [%] | Structure (SMILES)
26 | 6 | Cc1cn(C[C@@H]2C[C@H](C#N)[C@H](c3ccccc3)N2C)c(=O)[nH]c1=O (racemic)

The molecules below were run against T2, Sortase A (Staphylococcus aureus, UniProt Q9S446) (assay: Inhibition of 6-His tagged Staphylococcus aureus recombinant sortase delta N24 expressed in Escherichia coli BL21 (DE3)).
T2 sequence (Q9S446 whole entry): T1 sequence (whole entry)
Procedure, shortened: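 N-terminally His6-tagged SrtA lacking residues 1-24, Ni-chelate purified. 1 μM enzyme pre-incubated with inhibitor 30 min at 37°C, then 2 mM Abz-LPETG-Dap(DNP)-NH2 plus 2 mM NH2-Gly5-OH added. Buffer: 300 mM Tris pH 7.5, 150 mM NaCl, 5 mM CaCl2, 0.1% CHAPS, 2% DMSO. Ran 30 min at 37°C, HCl-quenched. Reverse-phase HPLC at 355 nm gave substrate-to-product conversion, relative to uninhibited controls.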

Row | Structure (SMILES) | IC50 [µM]
27 | CN(C)C(=N)N.O=C(NCCSSCCNC(=O)/C(Cc1ccc(S(=O)(=O)O)c(Br)c1)=N/O)/C(Cc1ccc(O)c(Br)c1)=N/O | 48.3
28 | C=CS(=O)(=O)[C@H]1C[C@@H](C(=O)OC)N[C@H]1c1ccccc1 (racemic) | 850
29 | C=CS(=O)(=O)[C@H]1C[C@]2(C(=O)OC)CCC(=O)N2[C@H]1c1ccc(OC)c(OC)c1 (racemic) | 2680
30 | C=CS(=O)(=O)[C@H]1C[C@]2(C(=O)OC)CCC(=O)N2[C@H]1c1cccnc1 (racemic) | 2470
31 | C=CS(=O)(=O)[C@H]1C[C@@H](C(=O)OC)N[C@H]1c1cccc(F)c1 (racemic) | 1040
32 | C=CS(=O)(=O)[C@H]1C[C@@](CCC(=O)OC)(C(=O)OC)N[C@H]1c1cccnc1 (racemic) | 1860
33 | C=CS(=O)(=O)[C@H]1C[C@]2(C(=O)OC)CCC(=O)N2[C@H]1c1ccccc1 (racemic) | 2200
34 | C=CS(=O)(=O)[C@H]1C[C@@H](C(=O)OC)N[C@H]1c1ccccc1F (racemic) | 1320
35 | C=CS(=O)(=O)[C@H]1C[C@@](CCC(=O)OC)(C(=O)OC)N[C@H]1c1ccc(OC)c(OC)c1 (racemic) | > 5000
36 | C=CS(=O)(=O)c1ccccc1 [(ETHENYLSULFONYL)BENZENE] | 736
37 | COc1cc(/C=C/C(=O)CC(=O)/C=C/c2ccc(O)c(OC)c2)ccc1O [CURCUMIN] | 37.5
38 | O=c1c(O)c(-c2ccc(O)cc2O)oc2cc(O)cc(O)c12 [MORIN] | 37.4
